Only some compounds are listed: those with a hit (about 2.3% of all), similar ones and a draw of the others.
TRPC4 act: opens the mouse TRPC4 cation channel | Q9QUQ5 | AID 2237 | hit rate 0.49% among 310,000 | HEK293 TRPC4beta/mu-opioid, Fluo4 calcium fluorescence; stronger effect = higher value | B-score at 10 µM;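 active = B-score above 5 SD of library B-scores, and initial fluorescence ratio not above library mean plus 5 SD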;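 note: positive B-score marks a calcium rise read as TRPC4 activation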
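System – HEK293 cells stably co-expressing mouse TRPC4beta and mu-opioid receptor · Signal – Fluo4 calcium-sensitive dye fluorescence, kinetic, 1 Hz baseline · Benchmarks – buffer (low) and maximal DAMGO (high) · Read-out – B score of integrated fluorescence ratio per well · Incubation – dye loading 45 min room temperature, 110 s kinetic read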
TRPC6 activator: activators of mouse TRPC6 channel. Q61143. HEK293-TRPC6 membrane potential dye fluorescence; stronger effect = higher value. B-score at 10 µM. hit rate 0.13% among 310,000;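 active = B-score of the integrated fluorescence ratio above library mean plus 3 SD, and starting fluorescence ratio within library mean plus 5 SD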;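 note: higher score means more depolarization so channel activation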
Target sequence (Q61143 whole entry, looked up): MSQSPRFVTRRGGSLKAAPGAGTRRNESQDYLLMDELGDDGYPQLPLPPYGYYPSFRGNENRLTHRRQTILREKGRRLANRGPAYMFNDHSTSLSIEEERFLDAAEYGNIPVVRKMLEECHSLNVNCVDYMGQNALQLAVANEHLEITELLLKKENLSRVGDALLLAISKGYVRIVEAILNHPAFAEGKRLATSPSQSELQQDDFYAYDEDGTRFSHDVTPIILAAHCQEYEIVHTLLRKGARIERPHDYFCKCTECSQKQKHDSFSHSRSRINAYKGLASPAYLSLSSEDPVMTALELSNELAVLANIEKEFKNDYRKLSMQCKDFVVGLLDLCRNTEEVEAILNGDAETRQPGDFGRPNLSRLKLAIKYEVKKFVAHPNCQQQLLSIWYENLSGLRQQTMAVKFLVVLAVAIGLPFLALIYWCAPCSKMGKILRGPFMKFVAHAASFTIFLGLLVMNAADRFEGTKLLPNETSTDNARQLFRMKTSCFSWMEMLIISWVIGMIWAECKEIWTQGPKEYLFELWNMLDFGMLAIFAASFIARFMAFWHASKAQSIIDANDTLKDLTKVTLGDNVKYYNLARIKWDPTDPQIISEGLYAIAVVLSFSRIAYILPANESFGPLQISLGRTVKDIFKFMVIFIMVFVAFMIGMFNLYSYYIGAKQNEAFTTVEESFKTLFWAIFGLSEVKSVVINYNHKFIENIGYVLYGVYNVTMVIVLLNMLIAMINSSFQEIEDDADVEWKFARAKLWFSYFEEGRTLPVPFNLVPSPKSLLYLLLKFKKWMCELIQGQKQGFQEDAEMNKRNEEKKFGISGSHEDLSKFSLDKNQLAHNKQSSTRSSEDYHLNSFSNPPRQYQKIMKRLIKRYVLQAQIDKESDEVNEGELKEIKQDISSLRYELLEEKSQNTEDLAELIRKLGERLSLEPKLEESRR
TRPC4 PAM: allosterically enhances the mouse TRPC4 cation channel. HEK293 TRPC4beta/mu-opioid, DAMGO EC20, Fluo-4 Ca2+ flux; stronger effect = higher value. hit rate 0.42% among 310,000. B-score at 10 µM. Q9QUQ5. AID 2227;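 active = B-score of calcium response area above 5 SD of library B-scores, with initial fluorescence ratio within 5 SD of library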;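 note: B-score of integrated fluorescence ratio over time as area under calcium response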
TRPC4 inh: TRPC4 (mouse) channel inhibition; Q9QUQ5; B-score at 10 µM; hit rate 0.39% among 300,000; HEK293 TRPC4beta/mu-opioid, DAMGO-evoked Fluo4 calcium flux; stronger effect = lower value; AID 2247;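 active = B-score over 3 SD under the library average, no early fluorescence shift, positive overall ratio signal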
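Signal: kinetic Fluo4 fluorescence imaging of calcium influx. Material: stable TRPC4beta/mu-opioid receptor HEK293 cells. Probe or stimulus: DAMGO in two steps, submaximal then maximal.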
TRPC6 inhibitor: mouse TRPC6 channel inhibition. HEK293-TRPC6, membrane potential dye, ACh-evoked depolarization; stronger effect = lower value. B-score at 10 µM. hit rate 1.1% among 310,000. Q61143;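 active = B-score under library mean minus 3 SD, initial fluorescence not abnormally high, positive integrated signal ratio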;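 note: B-score derived from integrated fluorescence ratio over the kinetic read; more negative B-score means stronger inhibition of depolarization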
TRPC4 spec 2: second selectivity test of TRPC6 inhibitors: effect on mouse TRPC4; HEK293 TRPC4/MOR, membrane potential dye fluorescence; channel activated by saturating DAMGO dose; shares compounds with TRPC6 inhibitor; hit rate 42% among 920; inhibition, % at 10 µM;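 active = compounds whose fluorescence signal differed from control wells by over 3 SD, either direction, in both duplicate plates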
TRPC4 spec: selectivity of TRPC6 inhibitors: effect on mouse TRPC4; shares compounds with TRPC6 inhibitor; HEK293 TRPC4/mu-opioid, membrane potential fluorescence; activity change, negative = inhibition, % at 10 µM; hit rate 61% among 920; AID 2777;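 active = rise or fall in signal beyond 3 SD of buffer-only wells in both replicate plates, either sign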;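 note: integrated kinetic ratio of fluorescence range over baseline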
HEK293 MPD ctr 2-1: parental HEK293 nonspecific activity of TRPC6 inhibitors, second screen; hit rate 31% among 920; parental HEK293 membrane potential dye fluorescence; maximal acetylcholine challenge after compound addition; shares compounds with TRPC6 inhibitor; signal change vs control, % at 10 µM;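 active = membrane potential signal moving either way by over 3 SD of the maximum-effect control, in both duplicate plates, meaning non-specific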
HEK293 MPD ctr-1: checks TRPC6 inhibitor effects in parental HEK293 cells | membrane potential signal change, % at 10 µM | shares compounds with TRPC6 inhibitor | parental HEK293 membrane potential dye fluorescence | hit rate 60% among 920;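 active = membrane potential signal shifting up or down by more than 3 SD of buffer-only wells, on both duplicate plates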
HEK293 MPD ctr-2: checks TRPC6 modulator effects in parental HEK293 cells | shares compounds with TRPC6 inhibitor | membrane potential signal change, % at 10 µM | membrane potential dye fluorescence | AID 488924 | hit rate 51% among 2,400;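 active = membrane potential signal moves up or down beyond 5 SD from buffer-only wells, on both duplicate plates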
HEK293 MPD ctr 2-2: second counter-screen for TRPC6 modulators: effect in parental HEK293 cells | shares compounds with TRPC6 inhibitor | membrane potential dye fluorescence; after compound, maximal acetylcholine stimulation | inhibition, % at 10 µM | hit rate 14% among 2,400;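 active = membrane potential signal drops by more than 5 SD from the mean control signal, in both duplicate plates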;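 note: plate controls were acetylcholine ECmax control wells for no effect and buffer only wells for full effect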
TRPC4 ctr mod: tests whether TRPC6 modulators also affect mouse TRPC4 | shares compounds with TRPC6 inhibitor | HEK293 TRPC4/mu-opioid, membrane potential fluorescence | percent change from control (negative = decrease, positive = increase), % at 10 µM | hit rate 69% among 2,400 | AID 488927;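 active = membrane potential signal moved up or down beyond 5 SD of buffer control wells, in both duplicate plates, actives on both sides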;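 note: plate controls were assay buffer wells for no effect and DAMGO maximal-effect wells for full effect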
TRPC4 ctr inh 2: second selectivity test of TRPC6 modulators against mouse TRPC4; shares compounds with TRPC6 inhibitor; HEK293 TRPC4/mu-opioid, membrane potential dye fluorescence; stimulated with maximal-effect DAMGO; inhibition, % at 10 µM; hit rate 55% among 2,400; AID 488928;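 active = drop in membrane potential signal beyond 5 SD of the control wells in both duplicate plates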;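 note: TRPC4 counter screen for TRPC6 hits run under conditions tuned for TRPC6 not TRPC4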
TRPC6 block conf: confirmation of mouse TRPC6 inhibitors; shares compounds with TRPC6 inhibitor; HEK293-TRPC6, membrane potential dye, ACh-evoked depolarization; inhibition, % at 10 µM; hit rate 43% among 3,300;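 active = fluorescence ratio falls more than 5 SD below the full-stimulation control mean, in both duplicate runs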;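 note: integrated fluorescence ratio of peak minus minimum over baseline after agonist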
TRPC6 act confirm: confirmation of mouse TRPC6 activators | HEK293-TRPC6 membrane potential dye fluorescence, FDSS | hit rate 11% among 2,800 | AID 488961 | activation, % at 10 µM | shares compounds with TRPC6 inhibitor;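 active = ratio signal rise beyond 5 SD above unstimulated control wells' mean, seen in both duplicate runs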;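 note: plate controls were buffer EC0 wells for no effect and acetylcholine ECmax response for full effect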
Active calls of the source: *; i = inactive; . = not tested or not shown; + = active, no number.

SMILES	TRPC4 act	TRPC6 activator	TRPC4 PAM	TRPC4 inh	TRPC6 inhibitor	HEK293 MPD ctr-2	HEK293 MPD ctr 2-2	TRPC4 ctr mod	TRPC4 ctr inh 2	TRPC6 block conf	TRPC6 act confirm	others
COc1ccc(NS(=O)(=O)c2cccc(C(=O)O)c2)cc1	i	i	i	i	-5.4*	i	i	i	i	i	i
CN(C)S(=O)(=O)c1cccc(C(=O)N=C2N=C3C=CC(Cl)=CN3Cc3ccccc32)c1	i	i	i	i	i	.	.	.	.	.	.
CN(C)C(=O)N1CCCC(C(=O)NCc2ccccc2Cl)C1 (stereo not drawn)	i	i	i	i	-5.3*	i	i	i	i	i	i
Cc1ccc(N=Nc2c(N)n[nH]c2N)cc1	i	i	i	i	i	.	.	.	.	.	.
O=C(NCc1ccccc1)C1=C[C@@H](c2ccc(Br)cc2)C[C@@H](OCc2ccc(CO)cc2)O1	i	i	i	i	i	.	.	.	.	.	.
Cc1ccc(OCC(O)CNCc2ccccc2)cc1C (stereo not drawn)	i	i	i	i	-5.1*	132%*	i	19%*	46%*	i	.
O=C(Cn1cccc1C(=O)c1ccccc1)NCc1ccccc1Cl	i	i	i	i	-5.1*	i	i	i	i	i	i
O=C(Nc1cccc(C(=O)N2CCOCC2)c1)c1ccccc1Cl	i	i	i	i	i	.	.	.	.	.	.
CCN(CC)C(=O)c1cc2sc3ccccc3c2s1	i	i	i	i	i	.	.	.	.	.	.
OC(C#CCN1CCCC1)(c1ccccc1)c1cccnc1 (stereo not drawn)	i	i	i	i	-6.1*	i	69%*	i	i	82%*	i
O=C(O)C1CC(c2ccccc2)=Nc2ccccc2S1 (stereo not drawn)	i	i	i	i	-5.3*	136%*	i	28%*	i	i	.
Cc1cccn2c(=O)c3cc(C#N)c(=N)n(Cc4ccncc4)c3nc12	i	i	i	i	-5.7*	-168%*	i	-30%*	i	i	i
CN1CCN(C(=O)Nc2ccccc2)CC1	i	i	i	i	i	.	.	.	.	.	.
O=C(N/N=C/c1ccc2c(c1)OCO2)c1ccc2ccccc2n1	i	i	i	i	i	.	.	.	.	.	.
S=C(NCCN(C1CCCCC1)C1CCCC1)Nc1cccc(Cl)c1	i	i	i	i	-6.1*	95%*	i	18%*	70%*	56%*	.
OC1(Cc2cc(-c3ccccc3)no2)CCN(CCCc2ccccc2)CC1	i	i	i	i	i	.	.	.	.	.	.
COC(=O)N1CCN(c2ccc(Cl)c(Cl)c2)CC1	i	i	i	i	-6.3*	i	i	8.0%*	37%*	i	i
CCCCSc1nc2[nH]ncc2c(=O)[nH]1	i	i	i	i	i	.	.	.	.	.	.
Cc1cccc(C)c1Nc1c(-c2ccc(N3CCOCC3)cc2)nc2cnccn12	i	i	i	i	-8.3*	-236%*	i	-42%*	92%*	75%*	i
CC1CCCCN1S(=O)(=O)c1cnc(Cl)c(Br)c1 (stereo not drawn)	i	18*	i	i	i	i	i	i	i	.	164%*
CNC(=O)Cn1c(C)cc(=O)c2cccc(OC)c21	i	i	i	i	-6.9*	-471%*	i	-70%*	41%*	40%*	i
Cc1ccc(NC(=S)NCCc2ccccc2)nc1	i	i	i	i	i	.	.	.	.	.	.
CCN(CC)CCCNC(=O)CCC(=O)Nc1ccc2nc(N3CCC(C)CC3)cc(C)c2c1	i	i	i	i	-6.1*	136%*	i	22%*	i	i	.
CN1CCN(c2ccccc2NC(=O)c2cccc([N+](=O)[O-])c2)CC1	i	i	i	i	i	.	.	.	.	.	.
CC(C)c1ccc(N=C2N=C(N)c3ccccc32)cc1	i	i	i	i	-6.1*	i	i	-29%*	77%*	73%*	i
Cc1ccc(S(=O)(=O)/N=C2/NC(=O)/C(=C\c3cc(Br)cc(Br)c3O)S2)cc1	64*	71*	34*	i	i	+	i	198%*	i	i	402%*
N=c1c(C(=O)NCC2CCCO2)cc2c(=O)n3ccccc3nc2n1Cc1ccc(F)cc1 (stereo not drawn)	i	i	i	i	-6*	i	i	-9.5%*	48%*	48%*	i
CCC1CN(C(=O)NCc2ccc(F)cc2)c2cc(C)ccc2O1 (stereo not drawn)	i	i	i	i	i	.	.	.	.	.	.
